{
  "source": "ChEMBL document CHEMBL4825692",
  "about": "“Benzofuranyl-2-imidazoles as imidazoline I2 receptor ligands for Alzheimer's disease” (Eur J Med Chem, 2021)",
  "key": {"[1]": {"assay": "Displacement of [3H]idazoxan from imidazoline I2 receptor high affinity site in rat brain cerebral cortex membrane measured after 30 mins by liquid scintillation counting spectrometry"}, "[2]": {"target": "T1, Adrenergic receptor alpha-2 (Homo sapiens, UniProt P08913+P18825+P18089)", "T1 sequence (P08913 whole entry)": "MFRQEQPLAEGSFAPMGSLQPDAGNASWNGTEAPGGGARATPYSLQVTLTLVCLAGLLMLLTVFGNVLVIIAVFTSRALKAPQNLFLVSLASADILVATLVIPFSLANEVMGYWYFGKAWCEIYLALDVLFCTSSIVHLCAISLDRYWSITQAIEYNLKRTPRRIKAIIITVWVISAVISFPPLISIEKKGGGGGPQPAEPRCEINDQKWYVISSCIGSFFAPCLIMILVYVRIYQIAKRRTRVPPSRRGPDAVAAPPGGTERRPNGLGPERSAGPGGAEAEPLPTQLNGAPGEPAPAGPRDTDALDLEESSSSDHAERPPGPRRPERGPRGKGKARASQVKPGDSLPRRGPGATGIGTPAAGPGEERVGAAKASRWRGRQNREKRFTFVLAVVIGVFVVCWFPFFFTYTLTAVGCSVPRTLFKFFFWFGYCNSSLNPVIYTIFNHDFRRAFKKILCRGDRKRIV", "T1 sequence (P18825 whole entry)": "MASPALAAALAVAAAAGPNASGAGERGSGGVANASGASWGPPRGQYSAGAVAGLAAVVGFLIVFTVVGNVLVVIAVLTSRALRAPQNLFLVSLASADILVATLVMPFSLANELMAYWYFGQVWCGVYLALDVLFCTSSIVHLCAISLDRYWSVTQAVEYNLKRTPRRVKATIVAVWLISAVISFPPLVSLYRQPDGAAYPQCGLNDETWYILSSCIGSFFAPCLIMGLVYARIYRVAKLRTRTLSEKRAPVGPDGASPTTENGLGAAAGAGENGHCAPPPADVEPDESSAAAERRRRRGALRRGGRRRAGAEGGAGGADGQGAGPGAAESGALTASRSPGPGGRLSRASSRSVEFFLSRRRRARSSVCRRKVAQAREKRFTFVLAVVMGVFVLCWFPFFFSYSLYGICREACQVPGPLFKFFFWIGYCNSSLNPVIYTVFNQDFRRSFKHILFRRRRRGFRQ", "T1 sequence (P18089 whole entry)": "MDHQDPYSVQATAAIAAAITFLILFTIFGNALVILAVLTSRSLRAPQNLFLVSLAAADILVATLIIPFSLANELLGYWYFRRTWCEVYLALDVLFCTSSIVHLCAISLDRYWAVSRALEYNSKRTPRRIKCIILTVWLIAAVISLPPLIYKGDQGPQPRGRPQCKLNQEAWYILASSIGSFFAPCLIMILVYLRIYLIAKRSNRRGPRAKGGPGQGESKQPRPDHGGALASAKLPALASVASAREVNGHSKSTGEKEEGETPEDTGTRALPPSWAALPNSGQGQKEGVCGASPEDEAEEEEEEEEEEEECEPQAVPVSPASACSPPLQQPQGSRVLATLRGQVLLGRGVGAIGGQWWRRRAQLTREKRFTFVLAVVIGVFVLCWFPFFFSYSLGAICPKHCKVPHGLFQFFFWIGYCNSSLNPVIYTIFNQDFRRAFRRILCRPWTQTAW", "assay": "Displacement of [3H]-RX821002 from adrenergic alpha 2 receptor in post-mortem human brain frontal cortex membrane measured after 30 mins by liquid scintillation counting spectrometry", "type": "cell membranes"}, "[3]": {"assay": "Displacement of [3H]2-BFI from imidazoline I2 receptor low affinity site in post-mortem human brain frontal cortex membrane two site model measured after 45 mins by liquid scintillation counting spectrometry"}, "Cytochrome P450 2D6": {"target": "Cytochrome P450 2D6 (Homo sapiens, UniProt P10635)", "sequence (P10635 whole entry)": "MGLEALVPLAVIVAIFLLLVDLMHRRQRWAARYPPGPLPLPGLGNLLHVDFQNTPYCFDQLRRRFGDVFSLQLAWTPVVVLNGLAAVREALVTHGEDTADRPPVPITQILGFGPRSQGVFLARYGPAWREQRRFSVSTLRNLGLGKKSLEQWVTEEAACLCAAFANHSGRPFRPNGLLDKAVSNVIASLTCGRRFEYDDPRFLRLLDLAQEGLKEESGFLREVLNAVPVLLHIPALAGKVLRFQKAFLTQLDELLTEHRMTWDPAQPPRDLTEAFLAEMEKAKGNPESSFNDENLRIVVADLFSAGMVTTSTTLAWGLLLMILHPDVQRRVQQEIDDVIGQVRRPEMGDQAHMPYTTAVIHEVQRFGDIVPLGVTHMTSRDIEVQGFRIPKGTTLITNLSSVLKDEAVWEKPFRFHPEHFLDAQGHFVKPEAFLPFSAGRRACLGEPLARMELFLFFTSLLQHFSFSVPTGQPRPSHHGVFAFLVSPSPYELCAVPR", "assay": "Inhibition of CYP2D6 (unknown origin) at 10 uM", "type": "ADME", "how_it_was_run": "(§1)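 Recombinant human CYP1A2, CYP2C9, CYP2C19, CYP2D6 and CYP3A4 (7-BFC or DBF as probe) were tested with probe substances and fluorescent detection, with test compound at 10 μM.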"}, "[4]": {"assay": "Plasma protein binding in human assessed as unbound fraction", "type": "ADME, cell-free"}, "[5]": {"assay": "Permeability of compound by PAMPA-BBB assay", "type": "ADME"}, "Cytochrome P450 2C19": {"target": "Cytochrome P450 2C19 (Homo sapiens, UniProt P33261)", "sequence (P33261 whole entry)": "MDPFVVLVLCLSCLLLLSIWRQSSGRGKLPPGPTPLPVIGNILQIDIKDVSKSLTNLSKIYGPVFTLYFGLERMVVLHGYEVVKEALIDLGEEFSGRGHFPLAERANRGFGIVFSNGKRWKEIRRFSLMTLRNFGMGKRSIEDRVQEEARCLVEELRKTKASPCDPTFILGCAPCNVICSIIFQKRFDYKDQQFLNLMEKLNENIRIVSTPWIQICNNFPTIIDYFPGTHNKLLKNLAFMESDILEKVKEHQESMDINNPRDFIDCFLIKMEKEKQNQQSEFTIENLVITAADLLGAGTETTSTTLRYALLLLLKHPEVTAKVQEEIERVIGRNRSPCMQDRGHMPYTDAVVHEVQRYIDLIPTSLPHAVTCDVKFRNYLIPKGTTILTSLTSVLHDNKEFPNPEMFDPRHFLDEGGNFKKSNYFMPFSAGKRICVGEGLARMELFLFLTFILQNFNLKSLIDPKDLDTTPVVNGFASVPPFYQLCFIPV", "assay": "Inhibition of CYP2C19 (unknown origin) at 10 uM", "type": "ADME", "how_it_was_run": "as §1"}, "[6]": {"assay": "Tmax in CD-1 mouse at 10 mg/kg, po measured after 24 hrs by HPLC/UV-VS analysis", "type": "ADME, organism-based", "details": "in vivo; call rule not given here", "how_it_was_run": "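Male CD1 mice (40–50 g, n = 3–4 per group) received a single 10 mg/kg dose. Plasma was taken at 15, 30, 45 and 60 min and 2, 3, 4, 5, 8 and 24 h. Drug was measured by HPLC-UV at 290 nm against a calibration of 0,025-5 μg/mL. Non-compartmental analysis used the mean curve: t1/2β = ln2/β from least-squares terminal slope; Tmax read directly.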"}, "[7]": {"assay": "Displacement of [3H]2-BFI from imidazoline I2 receptor high affinity site in post-mortem human brain frontal cortex membrane two site model measured after 45 mins by liquid scintillation counting spectrometry"}},
  "data": [
    {"smiles": "Cl.c1ccc2oc(-c3ncc[nH]3)cc2c1", "values": [
      {"measurement": "pKi", "setting": "[1]", "result": 6.45},
      {"measurement": "pKi", "setting": "[2]", "result": 3.18},
      {"measurement": "pKi", "setting": "[3]", "result": 6.02},
      {"measurement": "inhibition (INH)", "setting": "Cytochrome P450 2D6", "result": "Not Active"},
      {"measurement": "fraction unbound", "setting": "[4]", "result": 0.071},
      {"measurement": "Papp", "setting": "[5]", "result": 136, "unit": "nm/s"},
      {"measurement": "inhibition (INH)", "setting": "Cytochrome P450 2C19", "result": "Not Active"},
      {"measurement": "Tmax", "setting": "[6]", "result": 2, "unit": "h"},
      {"measurement": "pKi", "setting": "[7]", "result": 8.17}
    ]}
  ]
}
